{"source": "paper PMC7237957", "about": "(European Heart Journal Cardiovascular Imaging, 2019)", "assay_type_in_all_cases": "binding", "key": {"[1]": {"molecular_target": "T1, human thrombus (Homo sapiens, UniProt P00488)", "T1 sequence (P00488 39-732 limits assumed)": "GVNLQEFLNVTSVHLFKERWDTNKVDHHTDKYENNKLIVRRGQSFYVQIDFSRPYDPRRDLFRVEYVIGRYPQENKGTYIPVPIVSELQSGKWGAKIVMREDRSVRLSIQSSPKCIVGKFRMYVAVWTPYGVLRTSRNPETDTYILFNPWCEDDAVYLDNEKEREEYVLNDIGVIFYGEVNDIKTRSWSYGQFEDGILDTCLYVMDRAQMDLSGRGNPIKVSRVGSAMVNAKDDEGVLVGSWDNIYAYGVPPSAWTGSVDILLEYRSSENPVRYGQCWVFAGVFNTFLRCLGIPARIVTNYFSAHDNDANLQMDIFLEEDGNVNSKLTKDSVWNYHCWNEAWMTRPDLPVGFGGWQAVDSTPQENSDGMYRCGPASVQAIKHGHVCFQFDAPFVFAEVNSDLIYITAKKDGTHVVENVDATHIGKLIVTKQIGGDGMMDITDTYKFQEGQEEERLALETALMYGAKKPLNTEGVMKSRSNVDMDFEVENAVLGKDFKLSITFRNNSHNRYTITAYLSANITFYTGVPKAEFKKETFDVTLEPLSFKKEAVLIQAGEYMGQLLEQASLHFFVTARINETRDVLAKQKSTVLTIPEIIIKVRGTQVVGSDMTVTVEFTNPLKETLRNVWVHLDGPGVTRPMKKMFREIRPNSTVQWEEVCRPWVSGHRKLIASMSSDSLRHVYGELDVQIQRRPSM", "assay": "Autoradiography of ex vivo human thrombus sections with blocking", "conditions": "human explanted thrombus sections; 5 μM co-incubated", "summary_of_the_method": "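Paraffin-embedded cross-sections of ex vivo human thrombi (n = 3) were de-paraffinised, rehydrated and incubated 2 h at 37°C with 18F-tracer alone or co-incubated with unlabelled tracer, scrambled peptide or iodoacetamide (each 5 μM), in quadruplicate. Slides were washed twice in phosphate buffer, air-dried and exposed to a phosphor screen. Equal ROIs gave greyscale pixel intensity; %SB = tracer-only minus inhibitor-section activity.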"}, "[2]": {"molecular_target": "T2, Factor XIIIa (Homo sapiens, UniProt P00488)", "T2 sequence (P00488 39-732 limits assumed)": "T1 sequence (P00488 39-732 limits assumed)", "conditions": "co-infusion of iodoacetamide 10 mg/mL, n = 10", "summary_of_the_method": "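Native blood from healthy male volunteers was pumped at 10 mL/min for 5 min through three 37°C chambers over porcine aortic strips (intima removed), at 212 s−1 (low shear) or 1690 s−1 (high shear), then flushed with saline. Tracer was infused at 4.6 ± 0.5 MBq/mL, or 5.5 ± 0.9 MBq/mL with 10 mg/mL iodoacetamide. Strips were scanned by NanoPET/CT; equal thrombus VOIs (kBq/mL) were divided by infused MBq.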"}, "[3]": {"molecular_target": "T3, rodent carotid thrombus (Rattus norvegicus, UniProt O08619)", "T3 sequence (O08619 39-732 limits assumed)": "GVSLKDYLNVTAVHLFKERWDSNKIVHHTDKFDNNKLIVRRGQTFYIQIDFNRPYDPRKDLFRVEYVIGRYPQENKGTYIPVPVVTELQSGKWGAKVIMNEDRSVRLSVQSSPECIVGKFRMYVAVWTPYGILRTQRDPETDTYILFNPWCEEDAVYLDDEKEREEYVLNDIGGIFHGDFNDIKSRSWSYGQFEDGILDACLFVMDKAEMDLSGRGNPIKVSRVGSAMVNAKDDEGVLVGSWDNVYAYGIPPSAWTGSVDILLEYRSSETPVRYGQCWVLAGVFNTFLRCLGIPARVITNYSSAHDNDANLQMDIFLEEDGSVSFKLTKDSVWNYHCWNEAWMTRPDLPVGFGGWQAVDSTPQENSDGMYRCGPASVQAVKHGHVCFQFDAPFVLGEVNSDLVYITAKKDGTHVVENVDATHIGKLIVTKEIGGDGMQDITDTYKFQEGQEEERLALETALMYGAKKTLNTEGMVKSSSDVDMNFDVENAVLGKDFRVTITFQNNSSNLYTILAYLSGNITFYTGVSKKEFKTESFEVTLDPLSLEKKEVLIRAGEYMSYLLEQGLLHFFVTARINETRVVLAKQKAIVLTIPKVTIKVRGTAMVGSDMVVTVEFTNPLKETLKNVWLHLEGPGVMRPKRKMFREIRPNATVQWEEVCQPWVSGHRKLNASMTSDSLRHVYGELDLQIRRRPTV", "conditions": "rodent explanted thrombus sections; 5 μM co-incubated", "summary_of_the_method": "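Thrombosed left common carotid (ferric chloride model) was harvested from one rat after sacrifice. Sections were de-paraffinised, rehydrated and incubated 2 h at 37°C with 18F-tracer alone or with 5 μM unlabelled tracer, scrambled peptide or iodoacetamide. They were then washed, dried and exposed to a phosphor screen. Greyscale intensity was read in equal ROIs; %SB = tracer-only minus inhibitor sections.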"}}, "note": "Where two headings read alike, the source gives them in different places."}
{"smiles": "NC(=O)CI", "note": "[iodoacetamide, Iodoacetamide]", "values": [{"measurement": "Effect on 18F-ENC2015 uptake (autoradiography)", "setting": "[1]", "value": "no effect"}, {"measurement": "Reduction of 18F-ENC2015 thrombus binding", "setting": "[2]; high shear thrombi", "value": 87, "unit": "%"}, {"measurement": "Reduction of 18F-ENC2015 thrombus binding", "setting": "[2]; low shear thrombi", "value": 88, "unit": "%"}, {"measurement": "Effect on 18F-ENC2015 uptake (autoradiography)", "setting": "[3]", "value": "no effect"}]}
